Data taken from ChEMBL document CHEMBL1154720, “Synthesis and biological evaluation of novel 4-hydroxybenzaldehyde derivatives as tyrosinase inhibitors” (Eur J Med Chem, 2010).

What was measured:
[1] = target: T1, Tyrosinase (Agaricus bisporus, UniProt O42713); assay: Inhibition of mashroom tyrosinase assessed as oxidation of L-DOPA by spectrophotometry
T1 sequence (O42713 whole entry): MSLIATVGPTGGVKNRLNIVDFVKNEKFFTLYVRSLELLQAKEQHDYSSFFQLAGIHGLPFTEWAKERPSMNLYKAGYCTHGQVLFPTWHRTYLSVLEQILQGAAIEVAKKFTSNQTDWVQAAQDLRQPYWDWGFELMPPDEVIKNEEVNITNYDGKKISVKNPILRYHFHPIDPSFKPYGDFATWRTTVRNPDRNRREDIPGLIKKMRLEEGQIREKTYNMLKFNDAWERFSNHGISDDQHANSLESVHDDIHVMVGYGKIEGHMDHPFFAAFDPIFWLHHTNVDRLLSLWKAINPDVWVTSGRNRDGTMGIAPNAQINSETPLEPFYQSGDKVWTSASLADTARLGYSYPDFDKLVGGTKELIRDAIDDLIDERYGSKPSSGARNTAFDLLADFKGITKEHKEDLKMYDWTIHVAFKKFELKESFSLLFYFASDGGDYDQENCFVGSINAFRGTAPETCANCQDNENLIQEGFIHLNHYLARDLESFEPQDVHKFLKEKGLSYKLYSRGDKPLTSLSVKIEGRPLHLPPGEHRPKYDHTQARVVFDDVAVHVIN
Summary of the method: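 Mushroom tyrosinase diphenolase activity with L-DOPA as substrate. Compounds dissolved in DMSO and diluted with phosphate buffer pH 6.8, final DMSO 2.0%. Thirty units of enzyme pre-incubated with compound in 50 mM phosphate buffer (pH 6.8) for 10 min at 25 °C. Triplicate per concentration. IC50 interpolated from log concentration–inhibition curves (at least eight points), mean of three experiments.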

[2] = target: T1, Tyrosinase; assay: Inhibition of mushroom tyrosinase assessed as oxidation of L-DOPA by Lineweaver-Burke plot analysis
Summary of the method: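 Kinetics use the same pre-incubation (10 min, 25 °C, 50 mM phosphate pH 6.8) and measurement time as the IC50 assay, with three inhibitor concentrations per compound including zero and L-DOPA varied. Initial velocity taken from absorbance change over time. Lineweaver–Burk plots were drawn, and KI was obtained from a secondary plot of intercept versus inhibitor concentration.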

[3] = tested on: Mus musculus; assay: Toxicity in mouse at 1600 mg/kg/day, po measured for 20 days; type: organism-based; design: route oral; settings: in vivo, 480 h
Summary of the method: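 Ten specific-pathogen-free mice, 4 weeks old, acclimated for one week at 20 ± 2 °C and 50 ± 10% relative humidity, weighing 20 ± 2 g. Mice were fasted 4 h, then given a single oral gavage in carboxymethyl cellulose (10 ml/kg; dosing solution 160 mg/ml). Vehicle served as negative control. Clinical signs and mortality were followed 20 days, then organs were examined at autopsy.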

Row | Compound | IC50 [1] [µM] | Ki [2] [µM] | Activity [3]
1 | COC(=O)C(Cc1ccccc1)NC(=O)COc1ccc(C=O)cc1 (stereo not drawn) | 480 | – | –
2 | COC(=O)C1CCCN1C(=O)COc1ccc(C=O)cc1 (stereo not drawn) | 760 | – | –
3 | O=Cc1ccc(OCCO)cc1 | 2550 | – | –
4 | O=Cc1ccc(OCC(O)CO)cc1 (stereo not drawn) | 1260 | – | –
5 | CCC(C)C(NC(=O)COc1ccc(C=O)cc1)C(=O)OC (stereo not drawn) | 460 | – | –
6 | COC(=O)CNC(=O)COc1ccc(C=O)cc1 | 170 | 117 | –
7 | O=Cc1ccc(OCOCCO)cc1 | 370 | – | –
8 | COCCCCOc1ccc(C=O)cc1 | 620 | – | –
9 | COC(=O)C(C)NC(=O)COc1ccc(C=O)cc1 (stereo not drawn) | 160 | 125 | –
10 | COC(=O)C(CCSC)NC(=O)COc1ccc(C=O)cc1 (stereo not drawn) | 400 | – | –
11 | COC(=O)C(CC(C)C)NC(=O)COc1ccc(C=O)cc1 (stereo not drawn) | 1650 | – | –
12 | COC(=O)C(Cc1ccc(O)cc1)NC(=O)COc1ccc(C=O)cc1 (stereo not drawn) | 220 | – | –
13 | CCOP(=O)(OCC)OCCOc1ccc(C=O)cc1 | 550 | – | –
14 | O=Cc1ccc(OCCOC(=O)CCC(=O)O)cc1 | 620 | – | –
15 | COCCOc1ccc(C=O)cc1 | 660 | – | –
16 | COCC(O)COc1ccc(C=O)cc1 (stereo not drawn) | 750 | – | –
17 | COP(=O)(OC)OCCOc1ccc(C=O)cc1 | 59 | 36.8 | Non-toxic
18 | O=Cc1ccc(OCOC(CO)CO)cc1 | 270 | – | –
19 | COCCOCCOc1ccc(C=O)cc1 | 900 | – | –
20 | O=Cc1ccc(OCC2CO2)cc1 (stereo not drawn) | 590 | – | –
21 | O=Cc1ccc(OCCOP(=O)(O)O)cc1 | 820 | – | –
22 | COC(=O)C(Cc1c[nH]c2ccccc12)NC(=O)COc1ccc(C=O)cc1 (stereo not drawn) | 110 | 54 | –
23 | CCCCOCCOc1ccc(C=O)cc1 | 3260 | – | –
